A word on the inhibition: it is the drop in the measured response relative to a control, in per cent. The IC50 is the concentration that inhibits the measured activity by half.

Experimental findings from ChEMBL document CHEMBL1800052, “Regioselective Suzuki coupling of dihaloheteroaromatic compounds as a rapid strategy to synthesize potent rigid combretastatin analogues” (J Med Chem, 2011) are described below.

Structures are written as SMILES. Activity calls are given as the source filed them. The calls are words filed in the database; no cut-off is given here.

Assay [1] relates to SH-SY5Y. The assay can be described thus: Cytotoxicity against human SH-SY5Y cells assessed as cell viability at 1 uM after 48 hrs by MTT assay. Conditions: read-out: Activity. The format is functional. Summed up:
(§1)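 SH-SY5Y cells in 50% DMEM/50% F-12 with 10% FBS, 2 mM L-glutamine, penicillin and streptomycin, grown 48 h with or without compound. Cells were washed in Locke's solution (pH 7.6), given MTT (250 μg/mL) for 30 min at 37 °C, solubilized in isopropyl alcohol/HCl, and read at 570 nm. Single-point values are % viable cells at 1 μM. IC50s come from fitted full concentration-response curves; mean ± SD of 12 determinations from 3 experiments.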
Background: Tetrazolium assays rely on reduction of a dye to a coloured formazan, in cell work by metabolically active cells.

Assay [2] has as its target T1, Tubulin alpha (Homo sapiens) (UniProt P0DPH7+P68366+Q71U36+P68363+Q9BQE3+Q6PEY2+A6NHL2+Q9NY65). Nature of the assay: Inhibition of tubulin alpha in human SH-SY5Y cells assessed as inhibition of tubulin alpha polymerization at 3 times IC50 value after 24 hrs by immunofluorescence. The format is cell-based. Summed up: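 Cells were fixed in 3.7% paraformaldehyde for 20 min, permeabilized in ice-cold 80% MeOH, and blocked with 0.2% fish gelatine. Staining used anti-α-tubulin (1:1000, 20 min RT), then Alexa 488 anti-mouse with DRAQ5 nuclear stain. Imaging was by confocal microscopy with a 63× oil objective.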

Assay [3] addresses T1, Tubulin alpha (Homo sapiens). The assay can be described thus: Inhibition of tubulin alpha polymerization in human HeLa cells assessed as decreased pelletable tubulin alpha fraction at 3 times IC50 value after 16 hrs by Western blotting in presence of paclitaxel. The format is cell-based. Summed up:
(§2)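 Cells were grown 16 h with or without drug (3 × IC50), trypsinized, and lysed 10 min at RT in hypotonic buffer (20 mM Tris-HCl pH 6.8, 1 mM MgCl2, 2 mM EGTA, 0.5% NP-40, protease inhibitors) containing 4 μg/mL paclitaxel. Protein-normalized lysate (50 μg) was spun at 13 000 rpm for 15 min. Pellet (polymerized) and supernatant (free) fractions were run on 10% SDS-PAGE and blotted with anti-α-tubulin, read by chemiluminescence.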
Background: A western blot detects proteins with antibodies after separation by electrophoresis.

For assay [4] the target is unchanged. The assay can be described thus: Inhibition of tubulin alpha polymerization in human HeLa cells assessed as increase in soluble tubulin alpha fraction at 3 times IC50 value after 16 hrs by Western blotting in presence of paclitaxel. The assay is classed as cell-based. The gist of the method:
as §2

Assay [5] deals with SH-SY5Y. The assay can be described thus: Cytotoxicity against human SH-SY5Y cells assessed as cell viability after 48 hrs by MTT assay. The assay is classed as functional, cell-based. The gist of the method:
as §1

In assay [6] the test system is HeLa. Nature of the assay: Cytotoxicity against human HeLa cells assessed as cell viability after 48 hrs by MTT assay. The format is functional, cell-based.
Assay [7] deals with HeLa. Nature of the assay: Cell cycle arrest in human HeLa cells assessed as accumulation at G2/M phase at 3 times IC50 value after 16 hrs using propidium iodide staining by FACS analysis. The format is functional, cell-based. Summed up:
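Cells were treated 16 h with vehicle or 3 × IC50 compound, washed in PBS, fixed in ice-cold 30:70 PBS/EtOH, and stored at −20 °C. They were then treated with RNase (100 μg/mL) for 30 min at RT and stained with propidium iodide (100 μg/mL) in PBS with 5 mM EDTA for 30 min in the dark. DNA content was read by flow cytometry, representative of three experiments.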

Assay [8] is described as follows: Inhibition of tubulin alpha polymerization. Conditions: concentration not given here.

With `COc1ccc(-c2cscc2-c2cc(OC)c(OC)c(OC)c2)cc1OC`, the viability at 1 µM in the assay with SH-SY5Y [1] was determined as 94%.
Turning to `COc1ccc(-c2ccoc2-c2cc(OC)c(OC)c(OC)c2)cc1O`, the viability at 1 µM with SH-SY5Y [1] was 23%. Moreover, the “tubulin polymerization inhibition (qualitative call)” value (shortened to “tubulin polymerization inhibition”) in assay [2] is “Active”. The inhibition result in assay [3] and in assay [4] was “Active” throughout. In addition, the IC50 in the assay with SH-SY5Y [5] amounted to 2.4 nM; in the assay with HeLa [6], 3.1 nM. Further, in the assay on HeLa [7], the result was Active.
As for `COc1cc(-c2cscc2-c2cc(OC)c(OC)c(OC)c2)cc(OC)c1OC`, the viability at 1 µM in the assay on SH-SY5Y [1] was 91%.
Turning to `COc1cc(-c2cscc2-c2cccc(C(F)(F)F)c2)cc(OC)c1OC`, the viability at 1 µM in the assay with SH-SY5Y [1] was found to be 91%.
In the case of `COc1cccc(-c2cscc2-c2cc(OC)c(OC)c(OC)c2)c1F`, the viability at 1 µM in the assay with SH-SY5Y [1] came to 28%. For the same compound, the IC50 with SH-SY5Y [5] was 330 nM; in the assay on HeLa [6], 430 nM.
With `COc1ccc(-c2cscc2-c2cc(OC)c(OC)c(OC)c2)cc1F`, in the assay with SH-SY5Y [1], the viability at 1 µM turned out to be 52%.
As to `COc1ccc(-c2cscc2-c2cc(OC)c(OC)c(OC)c2)cc1`, the viability at 1 µM with SH-SY5Y [1] was determined as 31%. Moreover, the IC50 amounted to 480 nM in the assay on SH-SY5Y [5] and 420 nM in the assay with HeLa [6].
For the compound `COc1cc(-c2cscc2-c2ccc(O)cc2)cc(OC)c1OC`, in the assay with SH-SY5Y [1], the viability at 1 µM turned out to be 93%.
As to `COc1ccc(-c2ccoc2-c2cc(OC)c(OC)c(OC)c2)cc1`, the viability at 1 µM with SH-SY5Y [1] is 23%. Also, the IC50 in the assay with SH-SY5Y [5] turned out to be 28 nM; with HeLa [6] it was 17 nM.
For the compound `COc1cc(-c2cscc2-c2ccc(C)c(C)c2)cc(OC)c1OC`, in the assay with SH-SY5Y [1], the viability at 1 µM stood at 84%.
In the case of `COc1ccc(-c2cscc2-c2cc(OC)c(OC)c(OC)c2)c(OC)c1`, the viability at 1 µM in the assay with SH-SY5Y [1] came to 90%.
On to `COc1cc(-c2cscc2-c2ccc(Cl)c(C(F)(F)F)c2)cc(OC)c1OC`, for which the viability at 1 µM in the assay on SH-SY5Y [1] was found to be 91%.
Take `COc1cc(-c2cscc2-c2ccc(C)c(F)c2)cc(OC)c1OC`: the viability at 1 µM in the assay on SH-SY5Y [1] worked out at 30%. Besides, the IC50 with SH-SY5Y [5] is 310 nM; in the assay with HeLa [6], 420 nM. Further, the outcome with HeLa [7] was Active.
As to `COc1ccc(C2=C(c3cc(OC)c(OC)c(OC)c3)CCC2)cc1O`, the viability at 1 µM in the assay with SH-SY5Y [1] is 33%. Besides, the “tubulin polymerization inhibition” value in assay [2] is “Active”. Also, the inhibition result in assay [3] and in assay [4] was “Active” in each case. The IC50 with SH-SY5Y [5] is 37 nM; in the assay with HeLa [6], 300 nM. In the assay on HeLa [7], the result was Active.
Turning to `COc1cccc(-c2cscc2-c2cc(OC)c(OC)c(OC)c2)c1`, the viability at 1 µM with SH-SY5Y [1] was 49%.
On to `COc1cc(-c2cscc2-c2ccc3c(c2)OCO3)cc(OC)c1OC`, for which the viability at 1 µM in the assay on SH-SY5Y [1] was 65%.
With `COc1cc(-c2cscc2-c2cccc3ncccc23)cc(OC)c1OC`, the viability at 1 µM in the assay on SH-SY5Y [1] was 100%.
On to `COc1ccc(-c2cscc2-c2cc(OC)c(OC)c(OC)c2)cc1O`, for which the viability at 1 µM in the assay on SH-SY5Y [1] was 29%. Further, the “tubulin polymerization inhibition” value in assay [2] was “Active”. Also, the inhibition result in assay [3] and in assay [4] was “Active” in each case. Also, the IC50 came to 79 nM with SH-SY5Y [5] and 200 nM with HeLa [6]. The outcome in the assay on HeLa [7] was Active.
With `COc1ccc(/C=C\c2cc(OC)c(OC)c(OC)c2)cc1O` [COMBRETASTATIN A4], the viability at 1 µM in the assay on SH-SY5Y [1] came to 23%. For the same compound, in assay [2], the “tubulin polymerization inhibition” value was “Active”. The inhibition result in assay [3] and in assay [4] was “Active” in each case. Further, the IC50 with SH-SY5Y [5] amounted to 2.3 nM; in the assay with HeLa [6], 1.7 nM. Moreover, the outcome in the assay on HeLa [7] was Active.
Take `COc1ccc(-c2cscc2-c2cc(OC)c(OC)c(OC)c2)cn1`: the viability at 1 µM in the assay with SH-SY5Y [1] came to 82%.
Regarding `COc1ccc(-c2occc2-c2cc(OC)c(OC)c(OC)c2)cc1`, the viability at 1 µM in the assay on SH-SY5Y [1] was 24%. Besides, the “tubulin polymerization inhibition” value in assay [2] was “Active”. Besides, the IC50 was found to be 34 nM in the assay with SH-SY5Y [5] and 170 nM with HeLa [6].
For `COc1ccc(-c2occc2-c2cc(OC)c(OC)c(OC)c2)cc1O`, in the assay on SH-SY5Y [1], the viability at 1 µM was 20%. The inhibition entry in assay [3] and in assay [4] was “Active” in each case. Further, the IC50 in the assay with SH-SY5Y [5] is 9.4 nM; in the assay on HeLa [6], 20 nM. This compound returned an inhibition in assay [8] of 50%. Further, the result in the assay on HeLa [7] was Active.
For `COc1cc(-c2cscc2-c2cccnc2)cc(OC)c1OC`, in the assay on SH-SY5Y [1], the viability at 1 µM came to 109%.
In the case of `COc1cc(-c2cscc2-c2ccc3c(c2)OCCO3)cc(OC)c1OC`, the viability at 1 µM with SH-SY5Y [1] was found to be 27%. Also, the IC50 in the assay with SH-SY5Y [5] was 350 nM; with HeLa [6], 420 nM. Further, the result with HeLa [7] was Active.
For `COc1cc(-c2cscc2-c2cccc(C#N)c2)cc(OC)c1OC`, in the assay with SH-SY5Y [1], the viability at 1 µM was 97%.
For `COc1ccc(-c2cscc2-c2cc(OC)c(OC)c(OC)c2)cc1C`, the viability at 1 µM in the assay with SH-SY5Y [1] was 80%.
Still for that read-out and setting: as for `COc1cc(-c2cscc2-c2cnc3ccccc3c2)cc(OC)c1OC`, the figure is 45%.
Take `COc1cc(-c2cscc2-c2ccc(OC(F)(F)F)cc2)cc(OC)c1OC`: in the assay on SH-SY5Y [1], the viability at 1 µM worked out at 93%.
Regarding `COc1cc(-c2cscc2-c2cccc3ccccc23)cc(OC)c1OC`, the viability at 1 µM in the assay with SH-SY5Y [1] stood at 83%.
In the case of `COc1cc(-c2cscc2-c2cccc([N+](=O)[O-])c2)cc(OC)c1OC`, in the assay with SH-SY5Y [1], the viability at 1 µM was determined as 108%.
For `COc1cc(-c2cscc2-c2cccc(OC)c2OC)cc(OC)c1OC`, the viability at 1 µM in the assay on SH-SY5Y [1] was found to be 90%.
`COc1cc(-c2cscc2-c2ccc(SC)cc2)cc(OC)c1OC`: the viability at 1 µM with SH-SY5Y [1] was determined as 51%.
